According to ChEMBL document CHEMBL2390927, “Design, synthesis and antimicrobial evaluation of novel benzimidazole type of Fluconazole analogues and their synergistic effects with Chloromycin, Norfloxacin and Fluconazole” (2013):
Values after ≈ are worked out from the molar mass of the structure shown.

Legend:
[1] = system: Bacillus; assay: Antibacterial activity against Bacillus proteus ATCC 13315 after 24 hrs by two-fold serial dilution method; format: functional; settings: ATCC 13315, 24 h
Procedure, shortened: (§1)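 MIC taken as the lowest concentration giving complete growth inhibition, by standard two-fold serial dilution in 96-well plates following NCCLS. Stocks in DMSO, diluted in Mueller–Hinton broth. Inoculum adjusted with sterile saline to 1 × 10⁵ CFU. DMSO with inoculum and no drug served as solvent control. Growth read visually and spectrophotometrically, in triplicate.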

[2] = system: Staphylococcus aureus; assay: Antibacterial activity against methicillin-resistant Staphylococcus aureus N315 after 24 hrs by two-fold serial dilution method; format: functional; settings: N315, 24 h
[3] = system: Escherichia coli; assay: Antibacterial activity against Escherichia coli JM109 after 24 hrs by two-fold serial dilution method; format: functional; settings: JM109, 24 h
[4] = system: Micrococcus luteus; assay: Antibacterial activity against Micrococcus luteus ATCC 4698 after 24 hrs by two-fold serial dilution method; format: functional; settings: ATCC 4698, 24 h; procedure, shortened: as §1
[5] = system: Bacillus subtilis; assay: Antibacterial activity against Bacillus subtilis ATCC 21216 after 24 hrs by two-fold serial dilution method; format: functional; settings: ATCC 21216, 24 h; procedure, shortened: as §1
[6] = system: Candida albicans; assay: Antifungal activity against Candida albicans ATCC 76615 after 24 hrs by two-fold serial dilution method; format: functional; settings: ATCC 76615, 24 h
Procedure, shortened: (§2)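 Spore suspension in sterile distilled water from one-day-old cultures on Sabouraud agar, final 1–5 × 10³ spore mL⁻¹. Compound stocks diluted in sterile RPMI 1640 as two-fold serial dilutions in microdilution plates. MIC is the lowest concentration completely inhibiting growth. Growth monitored visually and spectrophotometrically, in triplicate.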

[7] = system: Saccharomyces cerevisiae; assay: Antifungal activity against Saccharomyces cerevisiae after 24 hrs by two-fold serial dilution method; format: functional; procedure, shortened: as §2
[8] = system: Pseudomonas aeruginosa; assay: Antibacterial activity against Pseudomonas aeruginosa ATCC 27853 after 24 hrs by two-fold serial dilution method; format: functional; settings: ATCC 27853, 24 h; procedure, shortened: as §1
[9] = system: Aspergillus flavus; assay: Antifungal activity against Aspergillus flavus after 24 hrs by two-fold serial dilution method; format: functional; procedure, shortened: as §2
[10] = system: Staphylococcus aureus; assay: Antibacterial activity against Staphylococcus aureus ATCC 6538 after 24 hrs by two-fold serial dilution method; format: functional; settings: ATCC 6538, 24 h
[11] = system: Salmonella typhi; assay: Antibacterial activity against Bacillus typhi after 24 hrs by two-fold serial dilution method; format: functional, Salmonella enterica subsp. enterica serovar Typhi; settings: Salmonella enterica
Procedure, shortened: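 Two-fold serial dilution in 96-well plates following NCCLS; compounds dissolved in DMSO as stocks, then diluted in Mueller-Hinton broth; bacterial suspension adjusted with sterile saline to 1 × 10⁵ CFU; MIC taken as lowest concentration completely inhibiting growth, monitored visually and spectrophotometrically; DMSO-plus-inoculum well as solvent control; triplicate.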

[12] = system: Cyberlindnera jadinii; assay: Antifungal activity against Candida utilis after 24 hrs by two-fold serial dilution method; format: functional; settings: Williopsis jadinii; procedure, shortened: as §2
[13] = system: Candida; assay: Antifungal activity against Candida mycoderma after 24 hrs by two-fold serial dilution method; format: functional; procedure, shortened: as §2

Compound | MIC [1] [µg/mL] | MIC [2] [µg/mL] | MIC [3] [µg/mL] | MIC [4] [µg/mL] | MIC [5] [µg/mL] | MIC [6] [µg/mL] | MIC [7] [µg/mL] | MIC [8] [µg/mL] | MIC [9] [µg/mL] | MIC [10] [µg/mL] | MIC [11] [µg/mL] | MIC [12] [µg/mL] | MIC [13] [µg/mL]
Ic1ccc(NCc2nc3ccccc3[nH]2)cc1 | 64 (≈ 183 µM) | 128 (≈ 367 µM) | 64 (≈ 183 µM) | 128 (≈ 367 µM) | 64 (≈ 183 µM) | 64 (≈ 183 µM) | 64 (≈ 183 µM) | 128 (≈ 367 µM) | 128 (≈ 367 µM) | 64 (≈ 183 µM) | 64 (≈ 183 µM) | 64 (≈ 183 µM) | 128 (≈ 367 µM)
Cc1ccc(NCc2nc3ccccc3[nH]2)cc1 | 16 (≈ 67.4 µM) | 128 (≈ 539 µM) | 64 (≈ 270 µM) | 512 (≈ 2160 µM) | 64 (≈ 270 µM) | 32 (≈ 135 µM) | 64 (≈ 270 µM) | 64 (≈ 270 µM) | 128 (≈ 539 µM) | 32 (≈ 135 µM) | 64 (≈ 270 µM) | 32 (≈ 135 µM) | 256 (≈ 1080 µM)
Fc1ccc(NCc2nc3ccccc3[nH]2)c(F)c1 | 16 (≈ 61.7 µM) | 64 (≈ 247 µM) | 16 (≈ 61.7 µM) | 64 (≈ 247 µM) | 32 (≈ 123 µM) | 64 (≈ 247 µM) | 32 (≈ 123 µM) | 64 (≈ 247 µM) | 64 (≈ 247 µM) | 16 (≈ 61.7 µM) | 32 (≈ 123 µM) | 32 (≈ 123 µM) | 32 (≈ 123 µM)
Clc1ccc(NCc2nc3ccccc3[nH]2)c(Cl)c1 | 64 (≈ 219 µM) | 64 (≈ 219 µM) | 32 (≈ 110 µM) | 64 (≈ 219 µM) | 32 (≈ 110 µM) | 32 (≈ 110 µM) | 64 (≈ 219 µM) | 64 (≈ 219 µM) | 64 (≈ 219 µM) | 64 (≈ 219 µM) | 128 (≈ 438 µM) | 32 (≈ 110 µM) | 32 (≈ 110 µM)
CCCN(Cc1nc2ccccc2[nH]1)c1ccc(C)cc1 | 128 (≈ 458 µM) | 256 (≈ 916 µM) | 128 (≈ 458 µM) | 128 (≈ 458 µM) | 64 (≈ 229 µM) | 128 (≈ 458 µM) | 128 (≈ 458 µM) | 256 (≈ 916 µM) | 128 (≈ 458 µM) | 128 (≈ 458 µM) | 128 (≈ 458 µM) | 64 (≈ 229 µM) | 128 (≈ 458 µM)
CCCCCCN(Cc1nc2ccccc2[nH]1)c1ccc(C)cc1 | 256 (≈ 796 µM) | 128 (≈ 398 µM) | 256 (≈ 796 µM) | 64 (≈ 199 µM) | 128 (≈ 398 µM) | 64 (≈ 199 µM) | 64 (≈ 199 µM) | 64 (≈ 199 µM) | 64 (≈ 199 µM) | 128 (≈ 398 µM) | 64 (≈ 199 µM) | 128 (≈ 398 µM) | 128 (≈ 398 µM)
CCCCCCCCN(Cc1nc2ccccc2[nH]1)c1ccc(C)cc1 | 64 (≈ 183 µM) | 128 (≈ 366 µM) | 128 (≈ 366 µM) | 128 (≈ 366 µM) | 16 (≈ 45.8 µM) | 16 (≈ 45.8 µM) | 16 (≈ 45.8 µM) | 16 (≈ 45.8 µM) | 64 (≈ 183 µM) | 32 (≈ 91.6 µM) | 64 (≈ 183 µM) | 32 (≈ 91.6 µM) | 32 (≈ 91.6 µM)
CCCCCCCCCCN(Cc1nc2ccccc2[nH]1)c1ccc(C)cc1 | 256 (≈ 678 µM) | 64 (≈ 170 µM) | 128 (≈ 339 µM) | 128 (≈ 339 µM) | 64 (≈ 170 µM) | 64 (≈ 170 µM) | 32 (≈ 84.8 µM) | 128 (≈ 339 µM) | 64 (≈ 170 µM) | 128 (≈ 339 µM) | 128 (≈ 339 µM) | 64 (≈ 170 µM) | 128 (≈ 339 µM)
CCCCCCCCCCCCN(Cc1nc2ccccc2[nH]1)c1ccc(C)cc1 | 64 (≈ 158 µM) | 128 (≈ 316 µM) | 128 (≈ 316 µM) | 64 (≈ 158 µM) | 128 (≈ 316 µM) | 64 (≈ 158 µM) | 64 (≈ 158 µM) | 128 (≈ 316 µM) | 64 (≈ 158 µM) | 64 (≈ 158 µM) | 64 (≈ 158 µM) | 32 (≈ 78.9 µM) | 16 (≈ 39.4 µM)
CCCCCCCCCCCCCCCCCCN(Cc1nc2ccccc2[nH]1)c1ccc(C)cc1 | 64 (≈ 131 µM) | 128 (≈ 261 µM) | 256 (≈ 523 µM) | 256 (≈ 523 µM) | 64 (≈ 131 µM) | 32 (≈ 65.3 µM) | 64 (≈ 131 µM) | 64 (≈ 131 µM) | 64 (≈ 131 µM) | 128 (≈ 261 µM) | 64 (≈ 131 µM) | 32 (≈ 65.3 µM) | 32 (≈ 65.3 µM)
Fc1ccccc1N(Cc1ccc(Cl)c(Cl)c1)Cc1nc2ccccc2[nH]1 | 64 (≈ 160 µM) | 128 (≈ 320 µM) | 32 (≈ 79.9 µM) | 128 (≈ 320 µM) | 32 (≈ 79.9 µM) | 32 (≈ 79.9 µM) | 64 (≈ 160 µM) | 64 (≈ 160 µM) | 64 (≈ 160 µM) | 64 (≈ 160 µM) | 128 (≈ 320 µM) | 32 (≈ 79.9 µM) | 32 (≈ 79.9 µM)
FC(F)(F)c1cccc(N(Cc2nc3ccccc3[nH]2)Cc2ccc(Cl)cc2Cl)c1 | 64 (≈ 142 µM) | 32 (≈ 71.1 µM) | 64 (≈ 142 µM) | 32 (≈ 71.1 µM) | 64 (≈ 142 µM) | 64 (≈ 142 µM) | 32 (≈ 71.1 µM) | 32 (≈ 71.1 µM) | 64 (≈ 142 µM) | 32 (≈ 71.1 µM) | 32 (≈ 71.1 µM) | 32 (≈ 71.1 µM) | 32 (≈ 71.1 µM)
Fc1ccc(N(Cc2nc3ccccc3[nH]2)Cc2ccc(Cl)cc2Cl)cc1 | 32 (≈ 79.9 µM) | 64 (≈ 160 µM) | 128 (≈ 320 µM) | 64 (≈ 160 µM) | 64 (≈ 160 µM) | 32 (≈ 79.9 µM) | 64 (≈ 160 µM) | 64 (≈ 160 µM) | 64 (≈ 160 µM) | 32 (≈ 79.9 µM) | 64 (≈ 160 µM) | 32 (≈ 79.9 µM) | 64 (≈ 160 µM)
Cc1ccc(N(Cc2nc3ccccc3[nH]2)Cc2ccccc2Cl)cc1 | 32 (≈ 88.4 µM) | 128 (≈ 354 µM) | 32 (≈ 88.4 µM) | 128 (≈ 354 µM) | 64 (≈ 177 µM) | 32 (≈ 88.4 µM) | 64 (≈ 177 µM) | 32 (≈ 88.4 µM) | 32 (≈ 88.4 µM) | 64 (≈ 177 µM) | 64 (≈ 177 µM) | 32 (≈ 88.4 µM) | 32 (≈ 88.4 µM)
Cc1ccc(N(Cc2cccc(Cl)c2)Cc2nc3ccccc3[nH]2)cc1 | 128 (≈ 354 µM) | 128 (≈ 354 µM) | 32 (≈ 88.4 µM) | 128 (≈ 354 µM) | 64 (≈ 177 µM) | 32 (≈ 88.4 µM) | 64 (≈ 177 µM) | 32 (≈ 88.4 µM) | 64 (≈ 177 µM) | 32 (≈ 88.4 µM) | 16 (≈ 44.2 µM) | 32 (≈ 88.4 µM) | 32 (≈ 88.4 µM)
Cc1ccc(N(Cc2ccc(Cl)cc2)Cc2nc3ccccc3[nH]2)cc1 | 32 (≈ 88.4 µM) | 64 (≈ 177 µM) | 32 (≈ 88.4 µM) | 128 (≈ 354 µM) | 64 (≈ 177 µM) | 64 (≈ 177 µM) | 128 (≈ 354 µM) | 64 (≈ 177 µM) | 128 (≈ 354 µM) | 32 (≈ 88.4 µM) | 64 (≈ 177 µM) | 64 (≈ 177 µM) | 32 (≈ 88.4 µM)
Cc1ccc(N(Cc2ccc([N+](=O)[O-])cc2)Cc2nc3ccccc3[nH]2)cc1 | 64 (≈ 172 µM) | 256 (≈ 687 µM) | 64 (≈ 172 µM) | 128 (≈ 344 µM) | 64 (≈ 172 µM) | 128 (≈ 344 µM) | 64 (≈ 172 µM) | 64 (≈ 172 µM) | 128 (≈ 344 µM) | 32 (≈ 85.9 µM) | 64 (≈ 172 µM) | 64 (≈ 172 µM) | 64 (≈ 172 µM)
Cc1ccc(N(Cc2nc3ccccc3[nH]2)Cc2ccc(F)cc2F)cc1 | 64 (≈ 176 µM) | 16 (≈ 44 µM) | 128 (≈ 352 µM) | 64 (≈ 176 µM) | 32 (≈ 88.1 µM) | 32 (≈ 88.1 µM) | 64 (≈ 176 µM) | 32 (≈ 88.1 µM) | 32 (≈ 88.1 µM) | 16 (≈ 44 µM) | 32 (≈ 88.1 µM) | 32 (≈ 88.1 µM) | 32 (≈ 88.1 µM)
Cc1ccc(N(Cc2nc3ccccc3[nH]2)Cc2ccc(Cl)cc2Cl)cc1 | 32 (≈ 80.7 µM) | 64 (≈ 161 µM) | 32 (≈ 80.7 µM) | 128 (≈ 323 µM) | 32 (≈ 80.7 µM) | 64 (≈ 161 µM) | 64 (≈ 161 µM) | 64 (≈ 161 µM) | 128 (≈ 323 µM) | 64 (≈ 161 µM) | 64 (≈ 161 µM) | 64 (≈ 161 µM) | 128 (≈ 323 µM)
